Published values pooled from the literature.
Each line is one published result; the experiments were not run side by side.
NT5E: 5'-nucleotidase (NT5E, Homo sapiens, UniProt P21589)

Compound | target | observed | mode | method | concentration | measurement | value
C1=C/COCc2cc(ccc2OCCN2CCCC2)Nc2nccc(n2)-c2cccc(c2)COC/1 | Cyclin-dependent kinase 13 (CDK13, Homo sapiens, UniProt Q14004) | cell-free assay |  |  | 0.1 µM | remaining signal | 60%
N#Cc1c(C(F)(F)F)cc(-c2ccccc2)nc1SCC(=O)Nc1cccnc1 | NT5E | enzyme activity | inhibitor |  | 10 µM | inhibition | 40%
CC(=O)ON=C1C=CC(=C(C#N)c2ccccc2)C=C1 | Dual specificity tyrosine-phosphorylation-regulated kinase 1A (Dyrk1a, Rattus norvegicus, UniProt Q63470) | enzyme activity | inhibitor | ADP detection | 2 µM | activity vs control | 87%
NC/C(=C\F)COc1cccc(Cn2c(=S)[nH]c(=O)c3[nH]cnc32)c1 | Lactoperoxidase (LPO, Bos taurus, UniProt P80025) | enzyme activity | inhibitor |  | 2.5 µM | remaining activity | 81.1%
Cc1cc(-c2ccccc2)c(C#N)c(SCC(=O)Nc2nccs2)n1 | NT5E | enzyme activity | inhibitor | HPLC | 10 µM | inhibition | 91%
COc1ccc2oc(-c3ccc4nc(N)oc4c3)c/c(=N\c3ccccc3NC(=O)CCN)c2c1 | Platelet-derived growth factor receptor alpha (PDGFRA, Homo sapiens, UniProt P16234) | binding |  |  | 1 µM | remaining binding | 103%
O=C(NS(=O)(=O)c1ccc(C(F)(F)F)cc1)c1cc2ccccc2n1Cc1ccc(Br)c2ccccc12 | Xanthine dehydrogenase/oxidase (XDH, Bos taurus, UniProt P80457) | enzyme activity | inhibitor | absorbance | 10 µM | inhibition | 17.2%
CCCCC(=O)Nc1ccc(-c2ccc3ncn(CCC)c(=O)c3c2)cn1 | Phosphatidylinositol 4-kinase beta (PI4KB, Homo sapiens, UniProt Q9UBF8) | binding |  | competition with immobilised ligand | 0.5 µM | remaining binding | 53%
